# Read-outs that look alike come from different tables or passages of the source.
# Experiments:
# [1] = system: Japanese patients with acute myeloid leukemia; test: Electrocardiogram QTcF assessment; format: in vivo, human
# Plasma pharmacokinetics = format: in vivo, human
# [2] = system: Japanese patients with acute myeloid leukemia; test: Best response and remission duration; format: in vivo, human
# In short: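 Same patients and dosing: 2-h IV infusion on days 1 and 15 of 28-day cycles, at 350, 400 or 450 mg. Best response (CR, CRi, PR) and remission duration judged by International Working Group and European Leukemia Net criteria. Assessed in peripheral blood and bone marrow, with imaging added for extramedullary disease. Efficacy cut-off 12 March 2015.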
# PLK1 = conditions: cited from earlier work
# [3] = system: White patients with relapsed or refractory AML; conditions: cited from earlier work
# [4] = system: more than 50 unrelated kinases; conditions: more than 50 kinases tested; cited from earlier work
# PLK3 = conditions: compared with PLK1; cited from earlier work
# [5] = human, plasma, intravenous, 350 mg
# [6] = human, plasma, intravenous, 400 mg
# [7] = human, plasma, intravenous, 450 mg
structure (smiles),measurement,setting,value
CC[C@@H]1C(=O)N(C)c2cnc(Nc3ccc(C(=O)N[C@H]4CC[C@H](N5CCN(CC6CC6)CC5)CC4)cc3OC)nc2N1C(C)C [Volasertib],Patients with >60 ms QTcF increase at end of infusion versus prior to infusion,[1]; 450 mg cohort 3 only,two patients
same,QTcF intervals >500 ms,[1]; all cohorts,No QTcF intervals >500 ms were reported
same,Time of maximum increase in mean QTcF interval after start of infusion,[1]; all dose cohorts,2 h
same,Clinically relevant abnormalities in cardiologic assessment,"[1]; any cohort, during treatment",No patients in any cohort developed clinically relevant abnormalities
same,Time by which mean QTcF returned to near baseline,"[1]; post-dosing, all dose cohorts",≤ 24 h
same,Mean plasma concentration relative to maximum plasma concentration,Plasma pharmacokinetics; 24 h after administration,< 10%
same,Dose dependence of exposure,Plasma pharmacokinetics; dose range 350–450 mg,increased dose‐proportionally
same,Vd,"Plasma pharmacokinetics; human, plasma, intravenous",3540 to 4720 L
same,clearance,"Plasma pharmacokinetics; human, plasma, intravenous",606 to 669 mL/min
same,half-life,"Plasma pharmacokinetics; human, plasma, intravenous",108 to 130 h
same,AUC(0-inf),Plasma pharmacokinetics; [5],8720 ng·h/mL
same,AUC(0-t),Plasma pharmacokinetics; [5],7810 ng·h/mL
same,Cmax,Plasma pharmacokinetics; [5],756 ng/mL
same,Tmax,Plasma pharmacokinetics; [5],1.97 h
same,clearance,Plasma pharmacokinetics; [5],669 mL/min
same,half-life,Plasma pharmacokinetics; [5],117 h
same,AUC(0-inf),Plasma pharmacokinetics; [6],10400 ng·h/mL
same,AUC(0-t),Plasma pharmacokinetics; [6],9340 ng·h/mL
same,Cmax,Plasma pharmacokinetics; [6],762 ng/mL
same,Tmax,Plasma pharmacokinetics; [6],1.05 h
same,clearance,Plasma pharmacokinetics; [6],643 mL/min
same,half-life,Plasma pharmacokinetics; [6],130 h
same,AUC(0-inf),Plasma pharmacokinetics; [7],12400 ng·h/mL
same,AUC(0-t),Plasma pharmacokinetics; [7],11400 ng·h/mL
same,Cmax,Plasma pharmacokinetics; [7],1060 ng/mL
same,Tmax,Plasma pharmacokinetics; [7],1.53 h
same,clearance,Plasma pharmacokinetics; [7],606 mL/min
same,half-life,Plasma pharmacokinetics; [7],108 h
same,"AUC0–∞,norm (dose normalized), gMean (gCV%)","Plasma pharmacokinetics; plasma, after first infusion of volasertib 350 mg (n = 7)",24.9 (27.8) ng·h/mL/mg
same,"AUC0–∞,norm (dose normalized), gMean (gCV%)","Plasma pharmacokinetics; plasma, after first infusion of volasertib 400 mg (n = 4)",25.9 (54.7) ng·h/mL/mg
same,"AUC0–∞,norm (dose normalized), gMean (gCV%)","Plasma pharmacokinetics; plasma, after first infusion of volasertib 450 mg (n = 8)",27.5 (22.8) ng·h/mL/mg
same,"Best overall response CR, patients",[2]; 350 mg (n = 7),1 n
same,"Best overall response PD, patients",[2]; 350 mg (n = 7),3 n
same,"Best overall response SD, patients",[2]; 350 mg (n = 7),3 n
same,Patients with CR/CRi,[2]; 350 mg (n = 7),1 n
same,"Best overall response CR, patients","[2]; 350 mg (n = 7), listed as volasertib",One of seven patients
same,"Remission duration, median (range)","[2]; 350 mg, 1 patient with CR/CRi",358 days
same,"Best overall response CRi, patients",[2]; 400 mg (n = 4),2 n
same,"Best overall response SD, patients",[2]; 400 mg (n = 4),2 n
same,Patients with CR/CRi,[2]; 400 mg (n = 4),2 n
same,"Best overall response CRi, patients","[2]; 400 mg (n = 4), listed as volasertib",two of four patients
same,"Remission duration, median (range)","[2]; 400 mg, 2 patients with CR/CRi",72 (70–74) days
same,"Best overall response CR, patients",[2]; 450 mg (n = 8),2 n
same,"Best overall response CRi, patients",[2]; 450 mg (n = 8),1 n
same,"Best overall response PD, patients",[2]; 450 mg (n = 8),1 n
same,"Best overall response PR, patients",[2]; 450 mg (n = 8),1 n
same,"Best overall response SD, patients",[2]; 450 mg (n = 8),3 n
same,Patients with CR/CRi,[2]; 450 mg (n = 8),3 n
same,"Remission duration, median (range)","[2]; 450 mg, 3 patients with CR/CRi",96 (56–262) days
same,"Best overall response CR, patients",[2]; Total (N = 19),3 n
same,"Best overall response CR, share of patients",[2]; Total (N = 19),15.8%
same,"Best overall response CRi, patients",[2]; Total (N = 19),3 n
same,"Best overall response CRi, share of patients",[2]; Total (N = 19),15.8%
same,"Best overall response PD, patients",[2]; Total (N = 19),4 n
same,"Best overall response PD, share of patients",[2]; Total (N = 19),21.1%
same,"Best overall response PR, patients",[2]; Total (N = 19),1 n
same,"Best overall response PR, share of patients",[2]; Total (N = 19),5.3%
same,"Best overall response SD, patients",[2]; Total (N = 19),8 n
same,"Best overall response SD, share of patients",[2]; Total (N = 19),42.1%
same,"Patients achieving best response of CR, CRi or PR",[2]; Total (N = 19),36.8%
same,Patients with CR/CRi,[2]; Total (N = 19),6 n
same,"Remission duration, median (range)","[2]; Total, 6 patients with CR/CRi",85 (56–358) days
same,"Remission duration, median (range)","[2]; Total, 6 patients with CR/CRi, listed as volasertib",85 days
same,"Patients achieving best response of CR, CRi or PR",[2]; out of 19 treated patients,7 patients
same,Duration for which CR was maintained in one patient,"[2]; person, primary refractory M2 de novo AML, complex karyotype, CR after cycle 3",358 days
same,Inhibition of PLK1,PLK1,selectively inhibit
same,DLT reported in White patients,[3]; 400 mg,mucosal inflammation
same,DLT reported in White patients,[3]; 450 mg,pyrexia
same,MTD in White patients,"[3]; volasertib monotherapy, phase I",450 mg
same,Inhibition of unrelated kinases,[4],does not inhibit
same,Inhibition of PLK3,PLK3,to a lesser extent
